The M2OR odorant receptor database

Legend:
Details in all cases: stereoisomer not certain
Or5p80 (Mus musculus) = target: T1, Or5p80 (Mus musculus) (UniProt Q8VG42)
T1 sequence (whole entry): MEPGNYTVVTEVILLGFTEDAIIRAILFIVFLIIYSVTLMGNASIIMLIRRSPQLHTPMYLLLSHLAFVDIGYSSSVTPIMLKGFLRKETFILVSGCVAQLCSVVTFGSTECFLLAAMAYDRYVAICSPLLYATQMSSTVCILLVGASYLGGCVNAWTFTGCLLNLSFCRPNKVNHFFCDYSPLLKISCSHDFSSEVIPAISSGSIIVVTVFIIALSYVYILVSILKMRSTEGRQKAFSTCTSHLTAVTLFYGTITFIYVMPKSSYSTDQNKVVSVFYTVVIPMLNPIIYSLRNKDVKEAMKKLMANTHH
Outline: (§1)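 Transient luciferase assays in mammalian cell lines were common, though methods varied by source. The values come from published papers and their supplementary material, with extra details from the original authors when needed. Responsive refers to a measured signal the original authors judged statistically different from baseline, and non-responsive (inactive) to the remainder.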

Or7a40 (Mus musculus) = target: T2, Or7a40 (Mus musculus) (UniProt Q9JHB2)
T2 sequence (whole entry): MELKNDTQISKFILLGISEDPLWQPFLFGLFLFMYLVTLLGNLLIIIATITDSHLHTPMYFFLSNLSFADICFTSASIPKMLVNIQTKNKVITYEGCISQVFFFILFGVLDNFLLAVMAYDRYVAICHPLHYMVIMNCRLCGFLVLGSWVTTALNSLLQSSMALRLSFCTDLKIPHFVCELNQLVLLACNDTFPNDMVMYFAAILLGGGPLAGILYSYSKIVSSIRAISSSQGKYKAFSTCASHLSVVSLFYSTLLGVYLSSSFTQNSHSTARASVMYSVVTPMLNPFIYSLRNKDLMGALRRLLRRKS
Outline: as §1

Or5p57 (Mus musculus) = target: T3, Or5p57 (Mus musculus) (UniProt Q8VEZ0)
T3 sequence (whole entry): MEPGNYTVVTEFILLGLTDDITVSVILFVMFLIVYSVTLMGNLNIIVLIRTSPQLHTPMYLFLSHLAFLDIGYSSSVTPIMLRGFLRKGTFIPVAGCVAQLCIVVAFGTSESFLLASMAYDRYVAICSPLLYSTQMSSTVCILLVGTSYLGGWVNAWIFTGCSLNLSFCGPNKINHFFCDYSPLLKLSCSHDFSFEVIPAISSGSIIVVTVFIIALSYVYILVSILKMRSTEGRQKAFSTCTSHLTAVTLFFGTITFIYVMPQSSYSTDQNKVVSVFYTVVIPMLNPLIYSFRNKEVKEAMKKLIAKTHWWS
Outline: as §1
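Also: active if original authors judged signal statistically different from baseline.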

SMILES | odorant receptor agonist call (Or5p80 (Mus musculus)) | odorant receptor agonist call (Or7a40 (Mus musculus)) | odorant receptor agonist call (Or5p57 (Mus musculus))
CC(C)=CCCC(C)=CCO | inactive | inactive | 
CCCCCCCCS | inactive | inactive | 
CCCCCCCC(C)=O | inactive | inactive | 
O=C(O)CCCCCBr |  |  | inactive
CC(=O)OCc1ccccc1 | inactive | inactive | 
O=C(O)CCCBr |  |  | inactive
O=C([O-])CCCCCCCC(=O)[O-].[H+].[H+] |  |  | inactive
CCCC(=O)C(C)=O | inactive | inactive | 
CCCCCO | inactive | inactive | inactive
O=C(O)CCCCBr |  |  | inactive
O=C(O)CCCCCC(=O)O |  |  | inactive
CCCCCCCO | inactive | inactive | active
CCCCCCCCO | inactive | inactive | inactive
CCCCOC(=O)C(C)OC(=O)CCC (stereo not drawn) | inactive | inactive | 
CCCCCCCCCO | inactive | inactive | inactive
O=C1Cc2ccccc2O1 | inactive | inactive | 
CCCCCCCCCC(=O)[O-].[H+] | inactive | inactive | 
CCC(=O)C(=O)CC | inactive | inactive | 
CCCCCCCCC(=O)O | inactive | inactive | inactive
CCCCCCO | inactive | inactive | active
O=C([O-])CCCCC(=O)[O-].[H+].[H+] |  |  | inactive
CCCCCCCC(=O)[O-].[H+] | inactive | inactive | inactive
O=C([O-])CCCCCCC(=O)[O-].[H+].[H+] |  |  | inactive
CC(=O)Oc1ccccc1 | inactive | inactive | 
CCOC(=O)C(C)C | inactive | inactive | 
CCCCC(=O)O | inactive | inactive | inactive
CCCCCCC(=O)[O-].[H+] | inactive | inactive | inactive
CCC(C(=O)O)c1ccccc1 (stereo not drawn) | inactive | inactive | 
